According to the M2OR odorant receptor database:

Key:
Conditions in all cases: stereoisomer not certain
OR8U9 (Homo sapiens) = OR8U9 (Homo sapiens) (UniProt P0C7N5)
Summary of the method: (§1)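 Each receptor–molecule pair is labelled responsive or non-responsive (inactive) according to whether the original authors judged the measured signal statistically different from baseline. The data were taken from the main text and supplementary material of published papers and checked for typos and inconsistencies. Assay methods differed by source, with transient luciferase assays in mammalian cell lines being common.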

OR9A2 (Homo sapiens) = OR9A2 (Homo sapiens) (UniProt Q8NGT5)
Sequence of OR9A2 (Homo sapiens) (Q8NGT5 whole entry): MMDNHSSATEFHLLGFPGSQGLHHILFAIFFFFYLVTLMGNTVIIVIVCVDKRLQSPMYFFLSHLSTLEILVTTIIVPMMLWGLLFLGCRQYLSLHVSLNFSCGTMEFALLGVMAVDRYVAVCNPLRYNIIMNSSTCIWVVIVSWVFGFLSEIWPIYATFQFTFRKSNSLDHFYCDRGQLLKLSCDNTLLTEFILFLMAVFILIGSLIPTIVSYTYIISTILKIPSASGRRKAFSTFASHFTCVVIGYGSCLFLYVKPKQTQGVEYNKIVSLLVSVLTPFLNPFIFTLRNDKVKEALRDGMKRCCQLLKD
Summary of the method: as §1

OR9A4 (Homo sapiens) = OR9A4 (Homo sapiens) (UniProt Q8NGU2)
Sequence of OR9A4 (Homo sapiens) (Q8NGU2 whole entry): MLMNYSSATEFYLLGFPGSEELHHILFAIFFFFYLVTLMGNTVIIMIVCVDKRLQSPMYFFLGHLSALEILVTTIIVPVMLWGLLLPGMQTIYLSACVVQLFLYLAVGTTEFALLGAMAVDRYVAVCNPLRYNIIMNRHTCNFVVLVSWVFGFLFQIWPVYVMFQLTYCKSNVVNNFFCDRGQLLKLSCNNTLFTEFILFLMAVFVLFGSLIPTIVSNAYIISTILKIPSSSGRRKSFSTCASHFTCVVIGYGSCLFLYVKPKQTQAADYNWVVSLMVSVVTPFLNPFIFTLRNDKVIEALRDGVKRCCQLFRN
Summary of the method: as §1

OR9G1 (Homo sapiens) = OR9G1 (Homo sapiens) (UniProt Q8NH87)
Sequence of OR9G1 (Homo sapiens) (Q8NH87 whole entry): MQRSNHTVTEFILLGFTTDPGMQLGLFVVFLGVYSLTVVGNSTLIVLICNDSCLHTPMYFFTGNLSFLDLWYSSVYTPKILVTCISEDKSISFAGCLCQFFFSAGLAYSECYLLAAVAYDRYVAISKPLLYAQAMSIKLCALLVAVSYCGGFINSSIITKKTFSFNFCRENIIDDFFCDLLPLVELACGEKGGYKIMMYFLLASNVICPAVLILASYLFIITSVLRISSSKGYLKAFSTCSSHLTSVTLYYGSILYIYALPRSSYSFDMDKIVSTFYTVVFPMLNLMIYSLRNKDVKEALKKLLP
Summary of the method: as §1

OR9G4 (Homo sapiens) = OR9G4 (Homo sapiens) (UniProt Q8NGQ1)
Sequence of OR9G4 (Homo sapiens) (Q8NGQ1 whole entry): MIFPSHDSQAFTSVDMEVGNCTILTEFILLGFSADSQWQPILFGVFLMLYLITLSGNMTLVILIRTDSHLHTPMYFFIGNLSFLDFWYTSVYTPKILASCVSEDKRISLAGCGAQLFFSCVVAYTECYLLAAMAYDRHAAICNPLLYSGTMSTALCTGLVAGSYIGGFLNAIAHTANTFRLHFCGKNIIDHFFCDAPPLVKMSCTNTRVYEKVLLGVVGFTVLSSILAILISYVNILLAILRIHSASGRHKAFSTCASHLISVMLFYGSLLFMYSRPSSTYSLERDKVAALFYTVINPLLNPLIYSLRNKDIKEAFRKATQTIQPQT
Summary of the method: as §1

OR8U9 T2A Q3H Q293R = test system: OR8U9 T2A Q3H Q293R
Summary of the method: as §1

OR8U9 = test system: OR8U9
Sequence of OR8U9 (as listed by the source): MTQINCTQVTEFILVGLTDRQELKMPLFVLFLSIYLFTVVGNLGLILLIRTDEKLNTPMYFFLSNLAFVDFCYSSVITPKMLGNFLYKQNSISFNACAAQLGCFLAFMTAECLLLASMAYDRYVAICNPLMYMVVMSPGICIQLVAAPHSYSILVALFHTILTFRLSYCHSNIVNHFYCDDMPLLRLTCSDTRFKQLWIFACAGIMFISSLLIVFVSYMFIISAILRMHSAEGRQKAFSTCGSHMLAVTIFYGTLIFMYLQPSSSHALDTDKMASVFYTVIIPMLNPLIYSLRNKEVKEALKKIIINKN
Summary of the method: as §1

OR9A2 C304Y = test system: OR9A2 C304Y
Sequence of OR9A2 C304Y (as listed by the source, stated change not applied): as the sequence (Q8NGT5 whole entry) above, with C304Y counted along it
Summary of the method: as §1

OR9G4 H6Y N206D V222A = test system: OR9G4 H6Y N206D V222A
Summary of the method: as §1

OR9G4 N206D V222A = test system: OR9G4 N206D V222A
Summary of the method: as §1

Measured: odorant receptor agonist call;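 further: active if original authors judged signal statistically different from baseline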

Sequence of OR8U9 (Homo sapiens) (P0C7N5 whole entry): as the sequence (as listed by the source) above, with R293Q counted along it

Cc1c([N+](=O)[O-])c(C)c([N+](=O)[O-])c(C(C)(C)C)c1[N+](=O)[O-]
inactive: OR8U9 (Homo sapiens) | OR9A2 (Homo sapiens) | OR9A4 (Homo sapiens) | OR9G1 (Homo sapiens) | OR9G4 (Homo sapiens)

C=CCOC(=O)Cc1ccccc1
inactive: OR8U9 (Homo sapiens) | OR8U9 T2A Q3H Q293R | OR8U9 | OR9A2 (Homo sapiens) | OR9A2 C304Y | OR9A4 (Homo sapiens) | OR9G1 (Homo sapiens) | OR9G4 (Homo sapiens) | OR9G4 H6Y N206D V222A | OR9G4 N206D V222A
